According to ChEMBL document CHEMBL5226372, “Tuaimenals B-H, Merosesquiterpenes from the Irish Deep-Sea Soft Coral Duva florida with Bioactivity against Cervical Cancer Cell Lines” (J Nat Prod, 2023):
Calls of active or inactive are those of the source. No cut-off for these calls is given here.

Key:
Ca-Ski [1] = assay: Antiproliferative activity against HPV-positive human Ca-Ski cells assessed as inhibition of cell growth at 50 uM incubated for 48 hrs by WST-1 assay; format: functional, cell-based
C-33-A [2] = assay: Antiproliferative activity against HPV-negative human C-33-A cells assessed as inhibition of cell growth at 50 uM incubated for 48 hrs by WST-1 assay; format: functional, cell-based
Method in brief: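 C33A cells in DMEM, seeded at 1000–3000 per well and exposed to 50 μM etoposide as the positive control alongside a DMSO negative control (N = 3). Proliferation was read by WST-1 after 48 h treatment plus 2 h reagent incubation, at 450/600 nm. End-point absorbances were normalized.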

Klebsiella pneumoniae = assay: Antibacterial activity against Klebsiella pneumoniae; format: functional, organism-based
Ca-Ski [3] = assay: Antiproliferative activity against HPV-positive human Ca-Ski cells assessed as inhibition of cell growth incubated for 48 hrs by WST-1 assay; format: functional, cell-based
Method in brief: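 CaSki cells were grown in RPMI 1640 with 10% FBS, kept below passage 10, at 37 °C and 5% CO2. They were seeded at 1000–3000 cells/well (about 50% confluence) and treated with 12 serial dilutions from 200 to 2 μM in DMSO (N = 3), with DMSO and 50 μM etoposide controls. After 48 h, 2 h WST-1 was read at 450/600 nm, normalized, and fitted by nonlinear regression.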

Pseudomonas aeruginosa = assay: Antibacterial activity against Pseudomonas aeruginosa; format: functional, organism-based
Human orthopneumovirus = assay: Antiviral activity against human respiratory syncytial virus; format: functional, organism-based
C-33-A [4] = assay: Antiproliferative activity against HPV-negative human C-33-A cells assessed as inhibition of cell growth incubated for 48 hrs by WST-1 assay; format: functional, cell-based
Method in brief: (§1)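 CaSki cells (RPMI 1640) and C33A cells (DMEM), passage <10, kept at 37 °C in 5% CO2. Cells were seeded at 1000–3000 per well to reach 50% confluency, then treated 48 h with serial dilutions from 200 to 2 μM in DMSO (N = 3). WST-1 was read after 2 h at 450/600 nm. Absorbances were normalized and EC50 came from nonlinear regression.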

Acinetobacter baumannii = assay: Antibacterial activity against Acinetobacter baumannii; format: functional, organism-based
Enterobacter sp. = assay: Antibacterial activity against Enterobacter sp.; format: functional, organism-based
[5] = tested on: Mycobacterium tuberculosis; assay: Antibacterial activity against Mycobacterium tuberculosis; format: functional, organism-based
Enterococcus faecium = assay: Antibacterial activity against Enterococcus faecium; format: functional, organism-based
Candida = assay: Antifungal activity against Candida; format: functional, organism-based
Staphylococcus aureus = assay: Antibacterial activity against Staphylococcus aureus; format: functional, organism-based
[6] = Selectivity ratio of EC50 for antiproliferative activity against HPV-positive human Ca-Ski cells to EC50 for antiproliferative activity against HPV-negative human C-33-A cells; format: functional; method in brief: as §1

| Structure (SMILES) | Activity (Ca-Ski [1]) | Activity (C-33-A [2]) | Activity (Klebsiella pneumoniae) | EC50 (Ca-Ski [3]) | Activity (Pseudomonas aeruginosa) | Activity (Human orthopneumovirus) | EC50 (C-33-A [4]) | Activity (Acinetobacter baumannii) | Activity (Enterobacter sp.) | Activity [5] | Activity (Enterococcus faecium) | Activity (Candida) | Activity (Staphylococcus aureus) | Ratio EC50 [6] |
| --- | --- | --- | --- | --- | --- | --- | --- | --- | --- | --- | --- | --- | --- | --- |
| COc1cc([C@@H]2c3cc4c(cc3[C@@H](O[C@@H]3O[C@@H]5CO[C@@H](C)O[C@H]5[C@H](O)[C@H]3O)[C@H]3COC(=O)[C@H]23)OCO4)cc(OC)c1O | Active | Active | – | – | – | – | – | – | – | – | – | – | – | – |
| CC(C)=CCC/C(C)=C/CCC1(C)C=Cc2c(C=O)c(O)c(C)c(O)c2O1 (stereo not drawn) | – | – | inactive | 46 µM | inactive | inactive | 58 µM | inactive | inactive | inactive | inactive | inactive | inactive | – |
| CC(C)=CCC/C(C)=C/CC/C(C)=C/Cc1c(O)c(O)c(C)c(O)c1C=O | – | – | inactive | 23 µM | inactive | inactive | 14 µM | inactive | inactive | inactive | inactive | inactive | inactive | – |
| COc1cc(C)c(O)c2c1C=CC(C)(CC/C=C(\C)CCCC(C)(C)OC(C)=O)O2 (stereo not drawn) | – | – | inactive | 20 µM | inactive | inactive | 0.04 µM | inactive | inactive | inactive | inactive | inactive | inactive | 500 |
| CC(=O)Oc1cc(C)c(O)c2c1C=CC(C)(CC/C=C(\C)CCC=C(C)C)O2 (stereo not drawn) | – | – | inactive | 25 µM | inactive | inactive | 14 µM | inactive | inactive | inactive | inactive | inactive | inactive | – |
| COc1cc(C)c(O)c2c1C=CC(C)(CC/C=C(\C)CCCC(C)(C)O)O2 (stereo not drawn) | – | – | inactive | 41 µM | inactive | inactive | 38 µM | inactive | inactive | inactive | inactive | inactive | inactive | – |
